# Source: PubChem BioAssay
# CHO-K1 Ca antag: counter-screen for M1 antagonists: effect in parental CHO-K1 cells | inhibition, % at 3 µM | ATP-induced calcium, Fluo-8 fluorescence | AID 602250 | 360,000 compounds, 0.6% hits;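 active = inhibition above a per-plate cutoff, the plate's mean sample inhibition plus 3 SD, cut at about 24% in these data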
# OX1R antag-1: OX1R (HCRTR1) antagonists, primary screen, fluorescence, CHO/OX1R cells, Fluo-8 calcium, orexin A; Orexin/Hypocretin receptor type 1 (Homo sapiens), O43613; Fluo-8 calcium fluorescence; inhibition, % at 5 µM; 330,000 compounds, 0.43% hits; AID 434989, 2010;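 active = inhibition above its plate's threshold, mean inhibition of all tested compounds on the plate plus 3 SD, cut at about 37% in these data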
# Target sequence (O43613 whole entry, looked up): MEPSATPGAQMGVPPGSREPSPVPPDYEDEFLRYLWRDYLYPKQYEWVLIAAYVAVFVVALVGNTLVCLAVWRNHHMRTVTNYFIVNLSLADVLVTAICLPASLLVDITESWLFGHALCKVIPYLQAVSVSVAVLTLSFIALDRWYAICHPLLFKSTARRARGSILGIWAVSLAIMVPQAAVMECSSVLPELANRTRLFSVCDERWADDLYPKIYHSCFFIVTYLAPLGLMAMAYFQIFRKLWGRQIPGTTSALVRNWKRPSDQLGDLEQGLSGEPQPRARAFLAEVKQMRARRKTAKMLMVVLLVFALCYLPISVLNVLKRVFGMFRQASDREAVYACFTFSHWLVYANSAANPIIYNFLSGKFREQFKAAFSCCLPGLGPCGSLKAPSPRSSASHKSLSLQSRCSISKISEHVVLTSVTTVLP
# CHO parental Ca: ATP-evoked calcium signal inhibitors, parental CHO, primary screen, counter-screen for OX1R antagonist project, cell-based, fluorescence, Fluo-8 calcium dye; inhibition, % at 5.6 µM; 330,000 compounds, 0.63% hits; parental CHO-K1, ATP-induced calcium, Fluo-8 fluorescence; AID 463079, 2010;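 active = inhibition above that plate's mean sample inhibition plus 3 SD, cut at about 26% in these data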
#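 Test system: untransfected parental CHO cell line; also added: ATP stimulus; dosing: 5.6 µM, single dose; signal: calcium-sensitive Fluo-8 fluorescence; measure: percent inhibition of ATP-evoked calcium rise, normalized to controls; benchmarks: low control ATP plus DMSO, high control DMSO only; replication: one well per compound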
# CHO-K1 Ca ag: counter-screen for M1 agonists: effect in parental CHO-K1 cells | activation, % at 3 µM | AID 602248, 2012 | Fluo-8 calcium fluorescence; scaled to maximal ATP response, vehicle zero | 360,000 compounds, 0.48% hits; in the data active = activation above about 15%;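 also: untransfected CHO-K1 host cells lacking M1 receptor as counterscreen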
# CHO-K1 Ca PAM: nonselective calcium activators in parental CHO-K1 cells, primary screen, counter-screen for M1 PAM project, cell-based, Fluo-8 calcium fluorescence, full deck, 1536-well; activation, % at 3 µM; 360,000 compounds, 0.02% hits; AID 602247, 2012; ATP EC20; 0% at ATP EC20, 100% at ATP max;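 active = activation above the run cutoff, the mean activation of all test compounds plus 3 SD, cut at about 40% in these data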;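 also: peak over basal fluorescence ratio in a 140 s read after ATP addition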
# OX1R antag-2: antagonists of human orexin 1 receptor (OX1R). Orexin/Hypocretin receptor type 1 (Homo sapiens), O43613. OX1R-expressing cells, FRET antagonist read-out. inhibition, % at 6.6 µM. 330,000 compounds, 1.8% hits. AID 485270, 2010; in the data active = inhibition mostly above about 38%, no sharp cut-off; inactive = mostly below about 40%
# Hits are given with their value; i = inactive; nt = no result given. Shown are actives, neighbours in structure and some others; about 2.9% of the full set was active somewhere.
SMILES,CHO-K1 Ca antag,OX1R antag-1,CHO parental Ca,CHO-K1 Ca ag,CHO-K1 Ca PAM,OX1R antag-2
COc1ccc(CC(=O)NC(C)c2nnc(SCC(=O)c3ccc(Br)cc3)n2C)cc1 (centres undefined),i,i,i,i,i,i
O=C(Nc1cnn(Cc2ccc(Cl)cc2)c1)c1ccc([N+](=O)[O-])cc1,i,i,64,i,i,i
Cc1ccc(S(=O)(=O)Oc2ccccc2N2C(=O)C3C4CCC(C4)C3C2=O)cc1 (centres undefined),i,i,i,i,i,i
COc1cccc(NC(=O)C2(C)CCN2C(=O)Cc2cccc3ccccc23)c1 (centres undefined),i,nt,nt,i,i,nt
Cc1cc(N2CCN(c3ccccn3)CC2)n2c(nc3ccccc32)c1C#N,29,nt,nt,i,i,nt
Cc1ccc(N=Nc2ccc(O)cc2)c(Br)c1,i,i,56,i,i,i
CC(=O)Oc1ccc2c(=O)c(-c3nc4ccccc4s3)coc2c1,i,i,i,i,i,i
CC1(C)C(C(=O)OCC(Cl)(Cl)Cl)N2C(=O)C(NC(=O)Cc3ccccc3)C2S1=O (centres undefined),i,i,i,i,i,i
O=C1c2ccc(-c3ccc4c(c3)C(=O)N(CCCO)C4=O)cc2C(=O)N1CCCO,i,i,i,i,i,59
O=C(CSc1nnc(-c2cccs2)n1C1CC1)NCC1CCCO1 (centres undefined),i,i,i,i,i,i
COc1c(/C=C2\SC(=Nc3ccccc3Cl)NC2=O)cccc1[N+](=O)[O-],i,i,i,i,i,68
COc1ccc(C/C(N)=N/OC(=O)C(c2ccccc2)c2ccccc2)cc1OC,i,53.8,i,i,i,i
COc1ccc(S(=O)(=O)Oc2c(OC)cc(C(=S)N3CCOCC3)cc2OC)cc1,i,i,i,i,i,i
COc1cccc(CNC(=O)N2CCN(c3ccccc3)CC2)c1,i,i,i,i,i,i
CC1=NNC(=O)/C1=C\c1cn(-c2ccccc2)nc1-c1ccc(Cl)cc1,i,53,37,i,i,i
Fc1ccccc1/C=C/c1ccc2ccccc2n1,i,i,i,i,i,72.5
COc1ccccc1NC(=O)C1CCCCN1S(=O)(=O)c1ccc(F)cc1 (centres undefined),i,i,i,i,i,57
Cc1ccc(NC(=O)c2ccc(CNS(=O)(=O)c3cccc(C(F)(F)F)c3)cc2)cc1,i,i,i,i,i,i
CCOC(=O)C1C(=O)C=C(/C=C/c2ccc(N(C)C)cc2)CC1c1ccccc1 (centres undefined),i,i,41,22,i,i
O=C(c1cc2cc([N+](=O)[O-])ccc2s1)N1CCOCC1,i,i,i,i,i,46
N=C1/C(=C/c2cccn2Cc2ccc(F)cc2)C(=O)N=C2SC=CN12,i,i,i,i,i,i
COc1cccc(C(C)(O)c2nc(-c3ccc(F)c(Cl)c3)cs2)c1 (centres undefined),i,nt,nt,i,i,nt
CS(=O)(=O)c1ccc2nc(NC(=O)Nc3cccc(Cl)c3)sc2c1,i,i,33,16,i,39
O=C(O)c1cccc(NC(=O)c2ccccc2)c1,i,nt,nt,i,i,nt
CC(Oc1ccccc1F)C(=O)NNC(=O)CC(C)c1ccccc1 (centres undefined),i,i,i,i,i,i
SMILES,CHO-K1 Ca antag,OX1R antag-1,CHO parental Ca,CHO-K1 Ca ag,CHO-K1 Ca PAM,OX1R antag-2
C#CCOCCOCCOCCNc1nc(N2CCN(C(=O)[C@H](CCCN=C(N)N)n3cc(C(N)[C@@H](C)CC)nn3)CC2)nc(N2CCN(C(=O)[C@H](CCC(=O)O)n3cc([C@@H](N)CO)nn3)CC2)n1 (some centres undefined),i,i,i,i,i,i
CC[C@@H](Nc1ncnc2c1oc1ccccc12)C(=O)O,i,i,99,i,i,i
CC1=CC2=NC(=O)/C(=C\c3cc(C)n(-c4cccc(Cl)c4)c3C)C(=N)N2O1,i,i,i,i,i,i
COc1ccc(CCn2c(=N)c(C(=O)NC3CCCC3)cc3c(=O)n4ccccc4nc32)cc1OC,i,i,i,i,i,i
Cc1ccc(C(=O)NNC(=O)c2ccc(NC(=O)C(C)(C)C)cc2)cc1,i,i,i,15,i,i
CC(=O)Nc1ncc(Cc2cccc(Cl)c2Cl)s1,i,i,i,i,i,i
FC(F)(F)c1cnc(N2CCCN(C(=S)Nc3ccccc3)CC2)c(Cl)c1,i,i,i,17,i,i
C/C(=N\NC(=O)c1nnn(-c2nonc2N)c1CN(C)c1ccccc1)c1cccc(O)c1,i,i,i,i,i,49
O=c1c2ccccc2nc(/C=C/c2cccc(Br)c2)n1CCCO,i,i,i,i,i,i
COc1ccc(CCNC(=O)COc2cc(O)c3c(c2)OC(C)(C)CC3=O)cc1OC,i,i,i,i,i,i
O=C(N/N=C/c1cn(-c2ccccc2)nc1-c1ccc(F)cc1)c1ccc2c(c1)OCO2,i,i,i,i,i,i
CC(=O)c1ccc(NC2=C(N3CCOCC3)C(=O)c3ccccc3C2=O)cc1,i,i,i,i,i,i
CC(=O)N1CCOc2cc(S(=O)(=O)N3CCN(c4ccccc4)CC3)c(Cl)cc21,i,i,i,i,i,i
CCc1ncc(CO)n1Cc1cccc2ccccc12,i,nt,nt,i,i,nt
O=C(C1CCN(S(=O)(=O)c2ccccc2)CC1)N1CCN(c2ccccc2F)CC1,i,i,i,i,i,i
COc1ccc(CCNc2ncnc3sc(C)cc23)cc1OC,32,nt,nt,i,i,nt
CC1CCCC(C)N1C(=O)c1ccc2c(c1)S(=O)(=O)c1ccccc1C2=O (centres undefined),i,i,i,i,i,41.8
C#CCOCCOCCOCCNc1nc(N2CCN(C(=O)CCCCCCCCCCNC(=O)[C@H](CCCCN)n3cc(CCO)nn3)CC2)nc(N2CCN(C(=O)CCCCCCCCCCNC(=O)[C@H](CCCCN)n3cc(C[C@@H](C)CC)nn3)CC2)n1,nt,i,54,nt,nt,i
N#CC1=C(N)OC2=C(C(=O)CCC2)C1c1cc2c(cc1Br)OCO2 (centres undefined),29,i,i,i,i,i
COc1ccc(N2CCN(C(=O)CCC(=O)NNc3nc4ccccc4c4nc(C)nn34)CC2)cc1,i,i,i,i,i,i
Cc1ccc(S(=O)(=O)N2CCN(c3ncnc4sccc34)CC2)cc1,i,i,37,i,i,i
CCN1CCN(C(=O)c2cc3cc([N+](=O)[O-])ccc3oc2=O)CC1,i,i,i,i,i,i
COc1cc(/C=N/NC(=O)c2ccc3c(c2)OCCO3)c(Br)c(Br)c1O,i,i,i,i,i,65
CCNc1c2c3c(cccc3n(C)c1=O)C(=O)c1ccccc1-2,nt,89,69,nt,nt,i
CCOC(=O)CC1C(=O)NCCN1c1nc2ccc(C)cn2c(=O)c1/C=C1\SC(=S)N(CC(C)C)C1=O (centres undefined),i,49,27,i,i,i
